The record followed here is ChEMBL document CHEMBL1799960, “Diadenosine 5',5''-(boranated)polyphosphonate analogues as selective nucleotide pyrophosphatase/phosphodiesterase inhibitors” (J Med Chem, 2010).

The experiment deals with T1, Ectonucleoside triphosphate diphosphohydrolase 3 (Homo sapiens) (UniProt O75355).
T1 sequence (whole entry): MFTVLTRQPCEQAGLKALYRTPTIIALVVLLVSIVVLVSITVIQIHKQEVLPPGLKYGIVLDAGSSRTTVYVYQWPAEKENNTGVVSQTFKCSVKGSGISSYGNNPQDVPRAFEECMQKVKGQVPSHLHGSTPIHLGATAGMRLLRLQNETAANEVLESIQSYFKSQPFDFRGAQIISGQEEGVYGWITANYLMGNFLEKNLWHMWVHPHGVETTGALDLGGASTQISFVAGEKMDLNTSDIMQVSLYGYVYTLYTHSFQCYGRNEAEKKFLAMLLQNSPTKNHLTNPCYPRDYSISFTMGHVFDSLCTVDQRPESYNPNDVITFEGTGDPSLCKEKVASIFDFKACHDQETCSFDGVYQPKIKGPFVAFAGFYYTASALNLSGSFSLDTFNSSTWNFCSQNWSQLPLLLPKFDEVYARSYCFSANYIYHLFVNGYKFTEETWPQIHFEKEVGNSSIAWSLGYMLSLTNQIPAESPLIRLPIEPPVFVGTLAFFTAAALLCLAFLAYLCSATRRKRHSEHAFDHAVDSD
The experiment can be described thus: Activity of human NTPDase3 expressed in COS7 cells assessed as amount of inorganic phosphate released using ATP as the substrate at 100 uM after 15 mins by malachite green reagent method. It is filed as cell-based. Particulars: COS-7. In a few lines:
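Crude membrane-enriched protein extract of transiently transfected COS-7 cells, preincubated 3 min at 37 °C in Tris-Ringer buffer pH 7.3. Reaction started with 100 μM ATP, or with the analogue alone at 100 μM to test it as substrate. Stopped after 15 min with malachite green reagent; released Pi read at 630 nm. Mean ± SD, n = 3.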

The structures appear in SMILES notation.

Turning to `Nc1ncnc2c1ncn2[C@H]1C[C@H](O)[C@@H](COP(=O)(O)CP(=O)(O)OP(=O)(O)CP(=O)(O)OC[C@H]2O[C@@H](n3cnc4c(N)ncnc43)C[C@@H]2O)O1`, the Activity came out at 1.8%. In the case of `Nc1ncnc2c1ncn2[C@@H]1O[C@H](COP(=O)(O)CP(=O)(O)OP(=O)(O)CP(=O)(O)OC[C@H]2O[C@@H](n3cnc4c(N)ncnc43)[C@H](O)[C@@H]2O)[C@@H](O)[C@H]1O` it was 5.3%.
